The source of these data is ChEMBL document CHEMBL4371044, “Celastrol Promotes Weight Loss in Diet-Induced Obesity by Inhibiting the Protein Tyrosine Phosphatases PTP1B and TCPTP in the Hypothalamus” (J Med Chem, 2018).

Calls of active or inactive are those of the source. The calls are words filed in the database; no cut-off is given here.

The test system of experiment [1] is Mus musculus. Put plainly: Antiobesity activity in high fat diet-induced obese Ptpn1fl/fl null C57BL/6 mouse assessed as reduction in body weight at 100 ug/kg, ip for 10 consecutive days. Type of experiment: functional, organism-based. Summed up: (§1)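 Male Ptpn1fl/fl, Ptpn2fl/fl or double-floxed mice: chow 8 weeks, then high-fat diet (45% energy from fat) 12 weeks. Bilateral intra-ARC stereotaxic injection of rAAV-CMV-Cre-GFP or rAAV-CMV-GFP, 100 nL/side. After 2 weeks recovery, vehicle or 100 μg/kg ip daily at 6 pm for 10 days; body weight tracked; two-way repeated-measures ANOVA with Tukey test; means ± SEM.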

Experiment [2] has as its system Mus musculus. Put plainly: Antiobesity activity in high fat diet-induced obese Ptpn2fl/fl null C57BL/6 mouse assessed as reduction in body weight at 100 ug/kg, ip for 10 consecutive days. Type of experiment: functional, organism-based. The method, boiled down: as §1
The target of experiment [3] is T1, Tyrosine-protein phosphatase non-receptor type 1 (Homo sapiens, UniProt P18031).
T1 sequence (P18031 whole entry): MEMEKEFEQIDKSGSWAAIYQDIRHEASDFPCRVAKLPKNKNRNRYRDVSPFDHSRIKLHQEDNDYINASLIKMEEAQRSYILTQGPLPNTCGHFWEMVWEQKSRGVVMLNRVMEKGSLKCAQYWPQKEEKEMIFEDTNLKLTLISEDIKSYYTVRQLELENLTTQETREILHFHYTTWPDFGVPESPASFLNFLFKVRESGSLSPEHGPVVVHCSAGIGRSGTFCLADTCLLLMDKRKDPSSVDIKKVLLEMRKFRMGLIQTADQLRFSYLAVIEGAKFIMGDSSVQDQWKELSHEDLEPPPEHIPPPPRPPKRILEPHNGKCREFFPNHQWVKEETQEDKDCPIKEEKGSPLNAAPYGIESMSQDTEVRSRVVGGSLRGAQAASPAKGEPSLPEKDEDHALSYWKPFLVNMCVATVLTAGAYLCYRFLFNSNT
Put plainly: Inhibition of human N-terminal His6-tagged PTP1B catalytic domain (1 to 393 residues) expressed in Escherichia coli strain Rosetta2 (DE3) using DiFMUP as substrate preincubated for 10 mins followed by substrate addition and measured after 10 mins by fluorescence assay. Summed up:
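Tag-cleaved, SEC-purified enzyme at 1 nM, preincubated 10 min with compound at 15 concentrations from 0–500 μM (5% DMSO final) in 25 mM Bis-Tris propane pH 7.5, 50 mM NaCl, 2 mM EDTA. DiFMUP added at each construct's Km (10, 7, 10, 9 μM for PTP1B1−298, PTP1B1−393, TCPTP1−296, TCPTP1−336). Read ex 358/em 455 nm continuously 10 min at 37 °C; triplicate; log(inhibitor)-response fit.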

Experiment [4] addresses T2, Tyrosine-protein phosphatase non-receptor type 2 (Homo sapiens) (UniProt P17706).
T2 sequence (whole entry): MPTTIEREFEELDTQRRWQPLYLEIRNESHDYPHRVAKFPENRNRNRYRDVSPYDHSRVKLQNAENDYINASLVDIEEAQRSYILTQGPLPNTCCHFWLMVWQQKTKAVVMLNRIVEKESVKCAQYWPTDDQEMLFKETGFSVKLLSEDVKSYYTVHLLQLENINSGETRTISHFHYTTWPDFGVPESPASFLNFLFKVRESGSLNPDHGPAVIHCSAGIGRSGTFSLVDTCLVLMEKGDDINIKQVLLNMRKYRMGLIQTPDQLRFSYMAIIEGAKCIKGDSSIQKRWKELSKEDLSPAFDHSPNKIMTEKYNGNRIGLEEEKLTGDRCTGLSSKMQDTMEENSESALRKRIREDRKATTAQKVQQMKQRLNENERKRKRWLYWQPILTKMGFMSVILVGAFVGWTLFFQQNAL
Put plainly: Inhibition of human N-terminal His6-tagged TCPTP catalytic domain (1 to 336 residues) expressed in Escherichia coli strain Rosetta2 (DE3) up to 500 uM using pNPP as substrate preincubated for 10 mins followed by substrate addition and measured after 10 mins by […].

In experiment [5] the target is T1, Tyrosine-protein phosphatase non-receptor type 1. Put plainly: Binding affinity to human N-terminal His6-tagged PTP1B catalytic domain (1 to 298 residues) expressed in Escherichia coli strain Rosetta2 (DE3) assessed as association rate constant […].

Experiment [6] has as its target T3, Tyrosine-protein phosphatase non-receptor type 1 (Homo sapiens) (UniProt P18031).
T3 sequence (whole entry): T1 sequence (P18031 whole entry)
Put plainly: Inhibition of human N-terminal His6-tagged PTP1B catalytic domain (1 to 393 residues) expressed in Escherichia coli strain Rosetta2 (DE3) using DiFMUP as substrate preincubated for 10 mins followed by substrate addition and measured after 10 mins in presence of 0.05% Tween20 by fluorescence assay. The method, boiled down:
(§2)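 DiFMUP IC50 assay (1 nM enzyme, 10 min preincubation, substrate at Km, 37 °C, ex 358/em 455 nm), repeated as an aggregation check under three altered conditions: 10-fold enzyme (10 nM), 0.05% Tween 20, or 0.1 mg/mL BSA in buffer.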

Experiment [7] has as its target T2, Tyrosine-protein phosphatase non-receptor type 2 (Homo sapiens). Put plainly: Inhibition of human N-terminal His6-tagged TCPTP catalytic domain (1 to 336 residues) expressed in Escherichia coli strain Rosetta2 (DE3) using DiFMUP as substrate preincubated for 10 mins followed by substrate addition and measured after 10 mins in presence of 0.05% Tween20 by fluorescence assay. Summed up:
as §2

The target in experiment [8] is Tyrosine-protein phosphatase non-receptor type 6 (Homo sapiens, UniProt P29350). Put plainly: Inhibition of human SHP1 (245 to 521 residues) expressed in Escherichia coli strain BL21(DE3) using DiFMUP as substrate preincubated for 10 mins followed by substrate addition and measured after 10 mins by fluorescence assay. The method, boiled down:
(§3)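 Selectivity panel on enzymes expressed in E. coli BL21(DE3), purified by nickel affinity then size exclusion. DiFMUP fluorescence assay run as for PTP1B/TCPTP, with per-enzyme conditions in a supplementary table; nonlinear regression for IC50; three independent experiments.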

Experiment [9] in a line: Inhibition of mouse LMPTP-B (1 to 158 residues) expressed in Escherichia coli strain BL21(DE3) using DiFMUP as substrate preincubated for 10 mins followed by substrate addition and measured after 10 mins by fluorescence assay. The method, boiled down: as §3
Experiment [10] concerns the target Phosphatidylinositol 3,4,5-trisphosphate 3-phosphatase and dual-specificity protein phosphatase PTEN (Homo sapiens, UniProt P60484). Put plainly: Inhibition of human PTEN (1 to 403 residues) expressed in Escherichia coli strain BL21(DE3) using DiFMUP as substrate preincubated for 10 mins followed by substrate addition and measured after 10 mins by fluorescence assay.

For experiment [11], the system named is Mus musculus. Put plainly: Antiobesity activity in high fat diet-induced obese Ptpn1fl/fl null C57BL/6 mouse treated with rAAV-CMV-Cre-GFP for deletion of PTP1B and TCPTP assessed as reduction in body weight at 100 ug/kg, ip for 10 consecutive days. Type of experiment: functional, organism-based.
In experiment [12] the target is T3, Tyrosine-protein phosphatase non-receptor type 1 (Homo sapiens). Put plainly: Binding affinity to human N-terminal His6-tagged PTP1B catalytic domain (1 to 298 residues) expressed in Escherichia coli strain Rosetta2 (DE3) by NMR spectroscopy. The method, boiled down: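 100 μM 2H(~70%)/15N-labelled PTP1B1−298 in 100 mM d11-Tris pH 7.5, 75 mM NaCl, 10% D2O at 20 °C. Compound added to 250 μM (0.5% DMSO-d6); 1H,15N TROSY at 800 MHz against DMSO-only reference; amide chemical shift perturbations computed.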

Sequence of Tyrosine-protein phosphatase non-receptor type 6 (P29350 whole entry, the tested form may be a part): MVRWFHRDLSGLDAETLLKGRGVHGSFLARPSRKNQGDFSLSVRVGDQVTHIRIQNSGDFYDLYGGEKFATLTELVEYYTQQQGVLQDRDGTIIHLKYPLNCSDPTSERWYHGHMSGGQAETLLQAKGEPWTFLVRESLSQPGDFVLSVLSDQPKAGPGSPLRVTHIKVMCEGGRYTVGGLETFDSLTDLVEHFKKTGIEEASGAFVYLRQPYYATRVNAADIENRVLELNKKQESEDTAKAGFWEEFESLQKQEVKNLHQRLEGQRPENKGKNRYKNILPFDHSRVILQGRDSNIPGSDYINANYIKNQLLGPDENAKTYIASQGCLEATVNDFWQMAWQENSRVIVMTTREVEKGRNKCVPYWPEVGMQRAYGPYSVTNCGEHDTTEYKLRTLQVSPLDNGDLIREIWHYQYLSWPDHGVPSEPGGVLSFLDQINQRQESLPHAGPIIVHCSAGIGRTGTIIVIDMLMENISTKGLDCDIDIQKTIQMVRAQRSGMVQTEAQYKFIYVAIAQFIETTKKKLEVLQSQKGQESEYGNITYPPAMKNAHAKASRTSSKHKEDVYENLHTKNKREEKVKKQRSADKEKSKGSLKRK
Sequence of Phosphatidylinositol 3,4,5-trisphosphate 3-phosphatase and dual-specificity protein phosphatase PTEN (P60484 whole entry, the tested form may be a part): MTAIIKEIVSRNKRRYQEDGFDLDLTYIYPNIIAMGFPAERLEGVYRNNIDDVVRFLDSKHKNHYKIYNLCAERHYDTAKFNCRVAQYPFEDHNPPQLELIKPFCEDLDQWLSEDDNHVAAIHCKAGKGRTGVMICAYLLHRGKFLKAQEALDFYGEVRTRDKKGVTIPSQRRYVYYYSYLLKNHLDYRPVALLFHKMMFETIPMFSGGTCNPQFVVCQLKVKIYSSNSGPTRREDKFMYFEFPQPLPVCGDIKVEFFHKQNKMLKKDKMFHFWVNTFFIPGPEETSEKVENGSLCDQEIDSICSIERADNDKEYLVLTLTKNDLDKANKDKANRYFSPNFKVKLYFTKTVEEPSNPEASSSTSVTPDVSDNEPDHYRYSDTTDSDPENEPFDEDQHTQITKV

For `CC1=C(O)C(=O)C=C2C1=CC=C1[C@@]2(C)CC[C@@]2(C)[C@@H]3C[C@](C)(C(=O)O)CC[C@]3(C)CC[C@]12C` [CELASTROL], the result (in the experiment with Mus musculus [1]; with Mus musculus [2]; in [12]) was Active. Besides, the IC50 (usually the concentration that inhibits the measured activity by half) in experiment [3] is 2.1 µM; in experiment [8], 3.1 µM; in [9], above 500 µM; in [10] it was 13.3 µM. The inhibition entry in experiment [4], in [6] and in [7] was “Active” in each case. Further, the kon (in general, the second-order rate constant of association) in experiment [5] is 59.46 M⁻¹ s⁻¹. In addition, the result with Mus musculus [11] was inactive.
